What was measured:
[1] = biological target: NAD(P)H dehydrogenase [quinone] 1 (Mus musculus) (UniProt Q64669); assay: Induction of QR1 activity in mouse Hepa-1c1c7 cells assessed as induction ratio at 50 uM after 48 hrs by MTT assay relative to control; format: cell-based
In short: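 QR1 induction is reported as the induction ratio, meaning activity relative to control, measured at a test concentration of 50 μM.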

Aromatase [2] = biological target: T1, Aromatase (Homo sapiens, UniProt P11511); assay: Inhibition of CYP19A1 (unknown origin) at 50 uM preincubated with NADPH followed by DBF substrate addition after 30 mins by fluorescence based assay relative to control
T1 sequence (P11511 whole entry): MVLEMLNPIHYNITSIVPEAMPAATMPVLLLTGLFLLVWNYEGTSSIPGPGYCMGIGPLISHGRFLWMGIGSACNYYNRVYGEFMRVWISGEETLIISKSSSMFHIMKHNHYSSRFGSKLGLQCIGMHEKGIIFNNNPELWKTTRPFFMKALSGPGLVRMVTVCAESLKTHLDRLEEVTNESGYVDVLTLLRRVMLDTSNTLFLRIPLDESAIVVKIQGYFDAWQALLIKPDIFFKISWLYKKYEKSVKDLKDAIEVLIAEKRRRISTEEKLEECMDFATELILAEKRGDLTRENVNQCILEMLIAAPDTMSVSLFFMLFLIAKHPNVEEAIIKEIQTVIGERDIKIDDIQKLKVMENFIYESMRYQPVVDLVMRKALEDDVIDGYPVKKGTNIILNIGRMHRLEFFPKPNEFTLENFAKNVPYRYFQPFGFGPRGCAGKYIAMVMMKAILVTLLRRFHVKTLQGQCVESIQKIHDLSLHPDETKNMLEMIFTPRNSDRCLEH
In short: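 Aromatase inhibition was screened at 50 μM test concentration. Activity is expressed as percent inhibition relative to vehicle-treated controls.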

[3] = biological target: NAD(P)H dehydrogenase [quinone] 1 (Mus musculus) (UniProt Q64669); assay: Induction of QR1 activity in mouse Hepa-1c1c7 cells assessed as drug concentration required to double enzyme activity after 48 hrs by MTT assay; format: cell-based
In short: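 CD is the concentration that doubles QR1 activity. It was determined only for compounds whose induction ratio at 50 μM exceeded 2.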

Aromatase [4] = biological target: T1, Aromatase; assay: Inhibition of CYP19A1 (unknown origin) preincubated with NADPH followed by DBF substrate addition after 30 mins by fluorescence based assay

Sequence of NAD(P)H dehydrogenase [quinone] 1 (Mus musculus) (Q64669 whole entry): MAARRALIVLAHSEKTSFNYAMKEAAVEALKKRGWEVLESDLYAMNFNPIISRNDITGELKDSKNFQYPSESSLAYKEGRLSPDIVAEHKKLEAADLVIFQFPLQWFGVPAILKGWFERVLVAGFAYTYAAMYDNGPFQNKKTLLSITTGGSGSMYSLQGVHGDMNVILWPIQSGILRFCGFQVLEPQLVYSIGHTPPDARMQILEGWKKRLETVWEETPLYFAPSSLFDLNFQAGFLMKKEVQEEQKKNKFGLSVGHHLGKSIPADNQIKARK

c1ccc2[nH]c(-c3ccsc3)cc2c1
Ratio [1]: 0.67
inhibition at 50 µM (Aromatase [2]): 22%

CN(C)c1ccc(-c2cc3ccccc3[nH]2)cc1
Ratio [1]: 1.21
inhibition at 50 µM (Aromatase [2]): 0%

c1ccc(C2Cc3ccccc3N2)cc1 (stereo not drawn)
Ratio [1]: 1.8
inhibition at 50 µM (Aromatase [2]): 49%

c1ccc(Cn2c(-c3ccccc3)cc3ccccc32)cc1
Ratio [1]: 0.37
inhibition at 50 µM (Aromatase [2]): 0%

COc1cccc(-c2cc3ccccc3[nH]2)c1
Ratio [1]: 1.3
inhibition at 50 µM (Aromatase [2]): 48.4%

COc1cc(OC)cc(-c2cc3ccccc3[nH]2)c1
Ratio [1]: 3.75
CD [3]: 1.12 µM
inhibition at 50 µM (Aromatase [2]): 9.18%

O=[N+]([O-])c1ccc2[nH]c(-c3ccc(Cl)c(Cl)c3)cc2c1
Ratio [1]: 1.07
inhibition at 50 µM (Aromatase [2]): 7.59%

Nc1ccc2[nH]c(-c3ccc(Cl)c(Cl)c3)cc2c1
Ratio [1]: 4.9
CD [3]: 10.3 µM
inhibition at 50 µM (Aromatase [2]): 21.4%

CO/N=C/c1c(-c2ccccc2)[nH]c2ccccc12
Ratio [1]: 1.3
inhibition at 50 µM (Aromatase [2]): 24.7%

Fc1cc(F)cc(-c2cc3ccccc3[nH]2)c1
Ratio [1]: 0.58
inhibition at 50 µM (Aromatase [2]): 11%

Cn1c(-c2ccc(Cl)c(Cl)c2)cc2cc(N)ccc21
Ratio [1]: 2.14
CD [3]: 46.7 µM
inhibition at 50 µM (Aromatase [2]): 42%

Fc1ccc(-c2cc3ccccc3[nH]2)cc1
Ratio [1]: 2.73
CD [3]: 17.8 µM
inhibition at 50 µM (Aromatase [2]): 21.8%

C#CCn1c(-c2ccccc2)cc2ccccc21
Ratio [1]: 0.87
inhibition at 50 µM (Aromatase [2]): 26.3%

Cc1ccccc1-c1cc2cc([N+](=O)[O-])ccc2[nH]1
Ratio [1]: 0.78
inhibition at 50 µM (Aromatase [2]): 71.5%
IC50 (Aromatase [4]): 6.87 µM

CCCCCc1ccc(-c2cc3ccccc3[nH]2)cc1
Ratio [1]: 0.78
inhibition at 50 µM (Aromatase [2]): 0%

Cc1ccc2cc(-c3ccccc3)[nH]c2c1
Ratio [1]: 1
inhibition at 50 µM (Aromatase [2]): 32.4%

Clc1cccc(-c2cc3ccccc3[nH]2)c1
Ratio [1]: 5.2
CD [3]: 2.17 µM
inhibition at 50 µM (Aromatase [2]): 24.1%

COCn1c(-c2ccccc2)cc2ccccc21
Ratio [1]: 1.9
inhibition at 50 µM (Aromatase [2]): 20.2%

O/N=C/c1c(-c2ccccc2)[nH]c2ccccc12
Ratio [1]: 3.1
CD [3]: 11.7 µM
inhibition at 50 µM (Aromatase [2]): 40.4%

Cc1ccc(-c2cc3ccccc3[nH]2)cc1
Ratio [1]: 5.2
CD [3]: 6.4 µM
inhibition at 50 µM (Aromatase [2]): 9.33%

Brc1ccc2[nH]c(-c3ccccc3)cc2c1
Ratio [1]: 5.5
CD [3]: 6.76 µM
inhibition at 50 µM (Aromatase [2]): 58.1%
IC50 (Aromatase [4]): 39.7 µM

COc1ccc(-c2cc3ccccc3[nH]2)cc1
Ratio [1]: 1.56
inhibition at 50 µM (Aromatase [2]): 0%

Clc1ccc2[nH]c(-c3ccccc3)cc2c1
Ratio [1]: 5.1
CD [3]: 5.5 µM
inhibition at 50 µM (Aromatase [2]): 70.5%
IC50 (Aromatase [4]): 22.8 µM

Cn1c(-c2ccc(Cl)c(Cl)c2)cc2cc([N+](=O)[O-])ccc21
Ratio [1]: 1.56
inhibition at 50 µM (Aromatase [2]): 34%

Cn1c(-c2ccccc2)cc2cc([N+](=O)[O-])ccc21
Ratio [1]: 0.89
inhibition at 50 µM (Aromatase [2]): 77%
IC50 (Aromatase [4]): 3.88 µM

Cn1c(-c2ccccc2)cc2ccccc21
Ratio [1]: 0.5
inhibition at 50 µM (Aromatase [2]): 0%

C(=N\OCc1ccccc1)/c1c(-c2ccccc2)[nH]c2ccccc12
Ratio [1]: 0.5
inhibition at 50 µM (Aromatase [2]): 23.2%

N#Cc1ccc2[nH]c(-c3ccccc3)cc2c1
Ratio [1]: 1.06
inhibition at 50 µM (Aromatase [2]): 82.3%
IC50 (Aromatase [4]): 3.34 µM

N#Cc1ccc2[nH]c(-c3cccnc3)cc2c1
Ratio [1]: 2.1
CD [3]: 31.2 µM
inhibition at 50 µM (Aromatase [2]): 93.7%
IC50 (Aromatase [4]): 11.5 µM

O=[N+]([O-])c1ccc2[nH]c(-c3cccnc3)cc2c1
Ratio [1]: 1.7
inhibition at 50 µM (Aromatase [2]): 27.9%

c1cncc(-c2cc3ccccc3[nH]2)c1
Ratio [1]: 1.14
inhibition at 50 µM (Aromatase [2]): 81.5%
IC50 (Aromatase [4]): 3.05 µM

Nc1cccc(-c2cc3ccccc3[nH]2)c1
Ratio [1]: 2.7
CD [3]: 18.4 µM
inhibition at 50 µM (Aromatase [2]): 26.7%

O=[N+]([O-])c1ccc2[nH]c(-c3ccccc3)cc2c1
Ratio [1]: 3.92
CD [3]: 5.76 µM
inhibition at 50 µM (Aromatase [2]): 77.7%
IC50 (Aromatase [4]): 9 µM

CC(C)(C)OC(=O)n1c(-c2ccccc2)cc2ccccc21
Ratio [1]: 1
inhibition at 50 µM (Aromatase [2]): 11.9%

Nc1ccc2[nH]c(-c3ccccc3)cc2c1
Ratio [1]: 0.72
inhibition at 50 µM (Aromatase [2]): 41.4%

Clc1ccc(-c2cc3ccccc3[nH]2)cc1Cl
Ratio [1]: 0.57
inhibition at 50 µM (Aromatase [2]): 22.6%

Brc1ccc(-c2cc3ccccc3[nH]2)cc1
Ratio [1]: 2.8
CD [3]: 5.1 µM
inhibition at 50 µM (Aromatase [2]): 4.8%

FC(F)(F)Oc1ccc(-c2cc3ccccc3[nH]2)cc1
Ratio [1]: 2.48
CD [3]: 29.1 µM
inhibition at 50 µM (Aromatase [2]): 1.86%

Cc1ccccc1-c1cc2ccccc2[nH]1
Ratio [1]: 0.54
inhibition at 50 µM (Aromatase [2]): 27.1%

c1ccc(-c2cc3ccccc3[nH]2)cc1 [2-PHENYL-1H-INDOLE]
inhibition at 50 µM (Aromatase [2]): 27.8%

Cn1c(-c2ccc(Cl)c(Cl)c2)cc2ccccc21
Ratio [1]: 4.4
CD [3]: 2.1 µM
inhibition at 50 µM (Aromatase [2]): 20%

Clc1ccc2cc(-c3ccccc3)[nH]c2c1
Ratio [1]: 4.25
CD [3]: 6.8 µM
inhibition at 50 µM (Aromatase [2]): 13.6%

Clc1ccc(-c2cc3ccccc3[nH]2)cc1
CD [3]: 2.75 µM
inhibition at 50 µM (Aromatase [2]): 15.8%

Clc1ccccc1-c1cc2ccccc2[nH]1
Ratio [1]: 1.4
inhibition at 50 µM (Aromatase [2]): 21.5%

c1ccc(-c2nc3ccccc3[nH]2)cc1
inhibition at 50 µM (Aromatase [2]): 7.64%

Nc1ccccc1C#Cc1cc(F)cc(F)c1
Ratio [1]: 1.48
inhibition at 50 µM (Aromatase [2]): 9.27%

Nc1ccc(-c2cc3ccccc3[nH]2)cc1
Ratio [1]: 0.56
inhibition at 50 µM (Aromatase [2]): 46.2%

COc1ccc2ccc(-c3cc4ccccc4[nH]3)cc2c1
Ratio [1]: 0.74
inhibition at 50 µM (Aromatase [2]): 0.07%

— ChEMBL document CHEMBL4184169, “Structure-activity relationships and docking studies of synthetic 2-arylindole derivatives determined with aromatase and quinone reductase 1” (Bioorg Med Chem Lett, 2017)
